Values joined by “and” are separate entries in the source; they are usually repeats but may differ in a detail not shown here. Equal entries are not always repeated.
Legend:
Format in all cases: toxicity, cell-based
U2OS [1] = experiment: Multiplex assay against U2OS; settings: human, 10 µM, compound concentration 10 uM
Outline: (§1)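 Four dyes were applied at seeding to live cells: Hoechst33342, BioTracker Green Microtubule Cytoskeleton Dye, MitoTracker Red and Annexin V Alexa Fluor 680. Imaging after compound addition used a CQ1 microscope at 37°C and 5% CO2. CellPathfinder machine-learning gating then sorted cells into Hoechst high-intensity objects or normal cells, normal cells into healthy, pyknosed or fragmented nuclei, and pyknosed cells into mitotic or apoptotic, with tubulin, mitochondrial-mass and membrane-permeability phenotypes given as per cents of healthy-nucleus cells.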

Fibroblast = experiment: Incucyte cell viability with human fibroblast; settings: 10 µM, compound concentration 10 uM; also: filed as whole numbers so only -1 and 0 and 1 occur
U2OS [2] = experiment: Incucyte cell viability with U2OS; settings: human, 10 µM, compound concentration 10 uM; also: filed as whole numbers so only -1 and 0 and 1 occur
HEK-293T = experiment: Multiplex assay against HEK293T; settings: human, 10 µM, compound concentration 10 uM; outline: as §1;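 as to Population Tubulin-Different-Phenotype (%): share of the cells with healthy nuclei that show this phenotype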
[3] = 0 h, replicate number 2, timepoint 0 hours
[4] = 18 h, replicate number 1, timepoint 18 hours
[5] = 24 h, replicate number 1, timepoint 24 hours

CN1CCN(C(=O)C(C)(C)c2ccc(C(=O)Nc3cn4cc(-c5ccncc5)ccc4n3)cc2)CC1 [T3-CLK]
Population Apoptotic (%) (U2OS [1]; 12 h, replicate 1): 37% and 22%
Population Healthy Nuclei (%) (U2OS [1]; 12 h, replicate 1): 90% and 71% and 89%
Population Hoechst High Intensity Objects (%) (U2OS [1]; 12 h, replicate 1): 5%
Population Mitotic Cells (%) (U2OS [1]; 12 h, replicate 1): 62% and 77%
Population Normal (%) (U2OS [1]; 12 h, replicate 1): 94%
Population Pyknosed Nuclei (%) (U2OS [1]; 12 h, replicate 1): 10% and 7%
Total Cell Count (U2OS [1]; 12 h, replicate 1): 128 and 143 and 333
Population Healthy Nuclei (%) (U2OS [1]; 12 h, replicate 2): 88% and 70% and 87%
Population Hoechst High Intensity Objects (%) (U2OS [1]; 12 h, replicate 2): 6% and 7% and 9%
Population Membrane Permeable-Phenotype (%) (U2OS [1]; 12 h, replicate 2): 62% and 21% and 25%
Population Mitotic Cells (%) (U2OS [1]; 12 h, replicate 2): 50% and 100% and 66%
Population Normal (%) (U2OS [1]; 12 h, replicate 2): 93% and 92% and 90%
Population Pyknosed Nuclei (%) (U2OS [1]; 12 h, replicate 2): 5% and 11% and 3%
Population Apoptotic (%) (U2OS [1]; 24 h, replicate 1): 36% and 62% and 33%
Population Fragmented Nuclei (%) (U2OS [1]; 24 h, replicate 1): 11% and 21% and 8%
Population Healthy Nuclei (%) (U2OS [1]; 24 h, replicate 1): 81% and 64% and 77%
Population Hoechst High Intensity Objects (%) (U2OS [1]; 24 h, replicate 1): 5% and 10% and 6%
Population Membrane Permeable-Phenotype (%) (U2OS [1]; 24 h, replicate 1): 52% and 26% and 34%
Population Mitotic Cells (%) (U2OS [1]; 24 h, replicate 1): 63% and 37% and 66%
Population Normal (%) (U2OS [1]; 24 h, replicate 1): 94% and 90% and 93%
Population Pyknosed Nuclei (%) (U2OS [1]; 24 h, replicate 1): 6% and 13% and 14%
Total Cell Count (U2OS [1]; 24 h, replicate 1): 137 and 141 and 262
Population Apoptotic (%) (U2OS [1]; 24 h, replicate 2): 50% and 22%
Population Fragmented Nuclei (%) (U2OS [1]; 24 h, replicate 2): 29% and 22% and 15%
Population Healthy Nuclei (%) (U2OS [1]; 24 h, replicate 2): 58% and 66% and 70%
Population Hoechst High Intensity Objects (%) (U2OS [1]; 24 h, replicate 2): 12% and 9%
Population Membrane Permeable-Phenotype (%) (U2OS [1]; 24 h, replicate 2): 17% and 19%
Population Mitotic Cells (%) (U2OS [1]; 24 h, replicate 2): 50% and 77%
Population Normal (%) (U2OS [1]; 24 h, replicate 2): 87%
Population Pyknosed Nuclei (%) (U2OS [1]; 24 h, replicate 2): 11%
Population Apoptotic (%) (U2OS [1]; 48 h, replicate 1): 73%
Population Fragmented Nuclei (%) (U2OS [1]; 48 h, replicate 1): 34%
Population Healthy Nuclei (%) (U2OS [1]; 48 h, replicate 1): 15%
Population Hoechst High Intensity Objects (%) (U2OS [1]; 48 h, replicate 1): 16%
Population Membrane Permeable-Phenotype (%) (U2OS [1]; 48 h, replicate 1): 56%
Population Mitochondria Different-Phenotype (%) (U2OS [1]; 48 h, replicate 1): 87%
Population Mitotic Cells (%) (U2OS [1]; 48 h, replicate 1): 26%
Population Normal (%) (U2OS [1]; 48 h, replicate 1): 83%
Population Pyknosed Nuclei (%) (U2OS [1]; 48 h, replicate 1): 50%
Population Tubulin-Different-Phenotype (%) (U2OS [1]; 48 h, replicate 1): 100%
Total Cell Count (U2OS [1]; 48 h, replicate 1): 145
Population Apoptotic (%) (U2OS [1]; 48 h, replicate 2): 61%
Population Fragmented Nuclei (%) (U2OS [1]; 48 h, replicate 2): 28%
Population Healthy Nuclei (%) (U2OS [1]; 48 h, replicate 2): 36%
Population Hoechst High Intensity Objects (%) (U2OS [1]; 48 h, replicate 2): 23%
Population Membrane Permeable-Phenotype (%) (U2OS [1]; 48 h, replicate 2): 63%
Population Mitochondria Different-Phenotype (%) (U2OS [1]; 48 h, replicate 2): 81%
Population Mitotic Cells (%) (U2OS [1]; 48 h, replicate 2): 38%
Population Normal (%) (U2OS [1]; 48 h, replicate 2): 76%
Population Pyknosed Nuclei (%) (U2OS [1]; 48 h, replicate 2): 35%
Population Tubulin-Different-Phenotype (%) (U2OS [1]; 48 h, replicate 2): 90%
Total Cell Count (U2OS [1]; 48 h, replicate 2): 57
Growth Rate (Fibroblast; [3]): 0
Growth Rate (Fibroblast; [4]): 1
Growth Rate (Fibroblast; [5]): 1
Growth Rate (U2OS [2]; [3]): 0
Growth Rate (U2OS [2]; 6 h, replicate number 1, timepoint 6 hours): 1
Growth Rate (U2OS [2]; 12 h, replicate number 1, timepoint 12 hours): 0
Growth Rate (U2OS [2]; 12 h, replicate number 2, timepoint 12 hours): 1
Growth Rate (U2OS [2]; [4]): 0
Growth Rate (U2OS [2]; 18 h, replicate number 2, timepoint 18 hours): 1
Growth Rate (U2OS [2]; [5]): 0
Growth Rate (U2OS [2]; 24 h, replicate number 2, timepoint 24 hours): 1
Population Hoechst High Intensity Objects (%) (HEK-293T; 12 h, replicate 1): 16% and 14% and 10%
Population Membrane Permeable-Phenotype (%) (HEK-293T; 12 h, replicate 1): 6% and 17%
Population Normal (%) (HEK-293T; 12 h, replicate 1): 83% and 85% and 89%
Population Pyknosed Nuclei (%) (HEK-293T; 12 h, replicate 1): 24% and 27%
Population Fragmented Nuclei (%) (HEK-293T; 12 h, replicate 2): 4% and 3% and 6%
Population Hoechst High Intensity Objects (%) (HEK-293T; 12 h, replicate 2): 7% and 4%
Population Membrane Permeable-Phenotype (%) (HEK-293T; 12 h, replicate 2): 10% and 5%
Population Mitotic Cells (%) (HEK-293T; 12 h, replicate 2): 49% and 79% and 91%
Population Normal (%) (HEK-293T; 12 h, replicate 2): 92% and 95%
Population Tubulin-Different-Phenotype (%) (HEK-293T; 12 h, replicate 2): 89% and 85% and 39%
Population Fragmented Nuclei (%) (HEK-293T; 24 h, replicate 1): 15% and 17% and 6%
Population Hoechst High Intensity Objects (%) (HEK-293T; 24 h, replicate 1): 18% and 17% and 6%
Population Membrane Permeable-Phenotype (%) (HEK-293T; 24 h, replicate 1): 9% and 11% and 13%
Population Normal (%) (HEK-293T; 24 h, replicate 1): 81% and 82% and 93%
Population Tubulin-Different-Phenotype (%) (HEK-293T; 24 h, replicate 1): 100% and 76% and 34%
Population Fragmented Nuclei (%) (HEK-293T; 24 h, replicate 2): 4% and 7%

From ChEMBL document CHEMBL4689842, “EUbOPEN Chemogenomics Library wave 1” (2021)
